Laboratory results as given in ChEMBL document CHEMBL1137649, “Mupirocin-resistant, methicillin-resistant Staphylococcus aureus strains in Canadian hospitals” (2007).
≈ marks a conversion by molar mass, not a printed value.

What was measured:
Format in all cases: functional
Staphylococcus aureus [1] = assay: Antimicrobial activity against mupirocin-resistant methicillin-resistant Staphylococcus aureus assessed as resistant rate by broth microdilution method
Procedure, shortened: (§1)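 Clinical MRSA isolates (4,980) from 32 Canadian hospitals, 1995–2004, confirmed by multiplex PCR for mecA and nuc. Susceptibility done by broth microdilution following CLSI guidelines. Inducible clindamycin resistance in macrolide-resistant isolates detected by standardized disk approximation test. Isolates grouped as high-level mupirocin-resistant or mupirocin-susceptible. Resistance rates expressed as percentage of isolates per group.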

Staphylococcus aureus [2] = assay: Antimicrobial activity against mupirocin-susceptible methicillin-resistant Staphylococcus aureus by broth microdilution method; procedure, shortened: as §1
Staphylococcus aureus [3] = assay: Antimicrobial activity against mupirocin-resistant methicillin-resistant Staphylococcus aureus by broth microdilution method; procedure, shortened: as §1
Staphylococcus aureus [4] = assay: Antimicrobial activity against mupirocin-susceptible methicillin-resistant Staphylococcus aureus assessed as resistant rate by broth microdilution method; procedure, shortened: as §1

O=C(O)c1cn(C2CC2)c2cc(N3CCNCC3)c(F)cc2c1=O [CIPROFLOXACIN] was tested. Which Activity (Staphylococcus aureus [1]) did it give?
The Activity was 75%.

What about the MIC (Staphylococcus aureus [2]) of the same molecule?
Its MIC is at most 4 µg/mL.

What about the MIC90 (Staphylococcus aureus [2]) of the same molecule?
The MIC90 was over 8 µg/mL.

What about the MIC (Staphylococcus aureus [3]) of the same molecule?
The MIC was at least 512 µg/mL.

And the MIC90 (Staphylococcus aureus [3])?
The MIC90 was over 8 µg/mL.

And the Activity (Staphylococcus aureus [4])?
Its Activity is 90%.

What does the source list for CCC[C@@H]1C[C@@H](C(=O)N[C@@H]([C@H]2O[C@H](SC)[C@H](O)[C@@H](O)[C@H]2O)[C@H](C)Cl)N(C)C1 [CLINDAMYCIN]?
Activity (Staphylococcus aureus [1]): 85%; MIC (Staphylococcus aureus [2]): ≤ 4 µg/mL; MIC90 (Staphylococcus aureus [2]): > 8 µg/mL; MIC (Staphylococcus aureus [3]): ≥ 512 µg/mL; MIC90 (Staphylococcus aureus [3]): > 8 µg/mL; Activity (Staphylococcus aureus [4]): 86%

What does the source list for CC[C@H]1OC(=O)[C@H](C)[C@@H](O[C@H]2C[C@@](C)(OC)[C@@H](O)[C@H](C)O2)[C@H](C)[C@@H](O[C@@H]2O[C@H](C)C[C@H](N(C)C)[C@H]2O)[C@](C)(O)C[C@@H](C)C(=O)[C@H](C)[C@@H](O)[C@]1(C)O [ERYTHROMYCIN]?
Activity (Staphylococcus aureus [1]): 86%; MIC (Staphylococcus aureus [2]): ≤ 4 µg/mL; MIC90 (Staphylococcus aureus [2]): > 8 µg/mL; MIC (Staphylococcus aureus [3]): ≥ 512 µg/mL; MIC90 (Staphylococcus aureus [3]): > 8 µg/mL; Activity (Staphylococcus aureus [4]): 94%

For CC(=O)O[C@H]1C[C@@]2(C)[C@@H](C[C@@H](O)[C@H]3[C@@]4(C)CC[C@@H](O)[C@@H](C)[C@@H]4CC[C@@]32C)/C1=C(\CCC=C(C)C)C(=O)O [FUSIDIC ACID], which Activity (Staphylococcus aureus [1]) is on record?
Its Activity is 21%.

What about the MIC (Staphylococcus aureus [2]) of the same molecule?
The MIC was at most 0.5 µg/mL.

And the MIC90 (Staphylococcus aureus [2])?
Its MIC90 is 0.5 µg/mL (≈ 0.968 µM).

What about the MIC (Staphylococcus aureus [3]) of the same molecule?
The MIC was at least 512 µg/mL.

And the MIC90 (Staphylococcus aureus [3])?
The MIC90 was over 8 µg/mL.

What about the Activity (Staphylococcus aureus [4]) of the same molecule?
Its Activity is 4%.

With CC(=O)NC[C@H]1CN(c2ccc(N3CCOCC3)c(F)c2)C(=O)O1 [LINEZOLID] as the molecule, how does the Activity (Staphylococcus aureus [1]) read?
The Activity was 0%.

What about the MIC (Staphylococcus aureus [2]) of the same molecule?
The MIC was at most 4 µg/mL.

What about the MIC90 (Staphylococcus aureus [2]) of the same molecule?
The MIC90 was 1 µg/mL (≈ 2.96 µM).

And the MIC (Staphylococcus aureus [3])?
Its MIC is at least 512 µg/mL.

What about the MIC90 (Staphylococcus aureus [3]) of the same molecule?
Its MIC90 is 2 µg/mL (≈ 5.93 µM).

And the Activity (Staphylococcus aureus [4])?
Its Activity is 0%.

What does the source list for C/C(=C\C(=O)OCCCCCCCCC(=O)O)C[C@@H]1OC[C@H](C[C@@H]2O[C@H]2[C@@H](C)[C@H](C)O)[C@@H](O)[C@H]1O [MUPIROCIN]?
Activity (Staphylococcus aureus [1]): 100%; MIC (Staphylococcus aureus [2]): ≤ 4 µg/mL; MIC90 (Staphylococcus aureus [2]): 0.5 µg/mL (≈ 0.999 µM); MIC (Staphylococcus aureus [3]): ≥ 512 µg/mL; MIC90 (Staphylococcus aureus [3]): > 512 µg/mL; Activity (Staphylococcus aureus [4]): 0%

CO[C@H]1/C=C/O[C@@]2(C)Oc3c(C)c(O)c4c(O)c(c(/C=N/N5CCN(C)CC5)c(O)c4c3C2=O)NC(=O)/C(C)=C\C=C\[C@H](C)[C@H](O)[C@@H](C)[C@@H](O)[C@@H](C)[C@H](OC(C)=O)[C@@H]1C [RIFAMPIN] was tested. Which Activity (Staphylococcus aureus [1]) did it give?
The Activity was 4%.

What about the MIC (Staphylococcus aureus [2]) of the same molecule?
The MIC was at most 4 µg/mL.

What about the MIC90 (Staphylococcus aureus [2]) of the same molecule?
Its MIC90 is under 0.5 µg/mL.

What about the MIC (Staphylococcus aureus [3]) of the same molecule?
Its MIC is at least 512 µg/mL.

And the MIC90 (Staphylococcus aureus [3])?
Its MIC90 is under 0.5 µg/mL.

And the Activity (Staphylococcus aureus [4])?
Its Activity is 2%.

How did the Activity (Staphylococcus aureus [1]) turn out when CN(C)[C@@H]1C(O)=C(C(N)=O)C(=O)[C@@]2(O)C(O)=C3C(=O)c4c(O)cccc4[C@@](C)(O)[C@H]3C[C@@H]12 [TETRACYCLINE] was run?
Its Activity is 7%.

What about the MIC (Staphylococcus aureus [2]) of the same molecule?
The MIC was at most 4 µg/mL.

What about the MIC90 (Staphylococcus aureus [2]) of the same molecule?
The MIC90 was over 16 µg/mL.

And the MIC (Staphylococcus aureus [3])?
Its MIC is at least 512 µg/mL.

What about the MIC90 (Staphylococcus aureus [3]) of the same molecule?
The MIC90 was under 4 µg/mL.

And the Activity (Staphylococcus aureus [4])?
The Activity was 23%.

With CN[C@H](CC(C)C)C(=O)N[C@H]1C(=O)N[C@@H](CC(N)=O)C(=O)N[C@H]2C(=O)N[C@H]3C(=O)N[C@H](C(=O)N[C@H](C(=O)O)c4cc(O)cc(O)c4-c4cc3ccc4O)[C@H](O)c3ccc(c(Cl)c3)Oc3cc2cc(c3O[C@@H]2O[C@H](CO)[C@@H](O)[C@H](O)[C@H]2O[C@H]2C[C@](C)(N)[C@H](O)[C@H](C)O2)Oc2ccc(cc2Cl)[C@H]1O [VANCOMYCIN] as the molecule, how does the Activity (Staphylococcus aureus [1]) read?
The Activity was 0%.

And the MIC (Staphylococcus aureus [2])?
The MIC was at most 4 µg/mL.

And the MIC90 (Staphylococcus aureus [2])?
The MIC90 was 1 µg/mL (≈ 0.69 µM).

What about the MIC (Staphylococcus aureus [3]) of the same molecule?
Its MIC is at least 512 µg/mL.

What about the MIC90 (Staphylococcus aureus [3]) of the same molecule?
Its MIC90 is 1 µg/mL (≈ 0.69 µM).

And the Activity (Staphylococcus aureus [4])?
The Activity was 0%.
